In the library only some 2.6% were active in any assay of this set; here they are far more common.
ABHD5 PLIN5 PPI: ABHD5-PLIN5 interaction inhibitors, primary screen, cell lysate, split luciferase complementation, luminescence. Perilipin-5 (Homo sapiens) + 1-acylglycerol-3-phosphate O-acyltransferase ABHD5 (Homo …. Split G. princeps luciferase complementation, 4 h. inhibition, % at 4 µM. 360,000 compounds, 0.78% hits. AID 602281, 2012;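 active = inhibition above the mean inhibition across every tested compound plus 3 SD, cut at about 22% in these data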;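 note: 0% = DMSO only wells and the 100% control is not disclosed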
HCV core dimer: inhibitors of HCV core protein dimerization, primary screen, biochemical, TR-FRET, high-throughput | TR-FRET GST/Flag-core106 dimerization, 1536-well | inhibition, % at 5 µM | AID 1899, 2009 | 300,000 compounds, 0.33% hits;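 active = inhibition above the mean of all tested compounds plus 3 SD, set per screening campaign, cut at about 45% in these data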
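System: GST-tagged and Flag-tagged HCV core protein residues 1-106 / Input: core106 proteins, GST 13.5 nM and Flag 17 nM / Buffer or medium: KF-containing HEPES buffer, pH 7.45, DTT, CHAPS, BSA / Probe or stimulus: Eu-anti-GST and XL665-anti-Flag labelled anti-tag antibodies / Schedule: 4 h, 22.5 °C incubation / Technique: TR-FRET 671 and 617 nm emission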
NadD inh: inhibitors of S. aureus NadD, primary screen, biochemical, colorimetric, uHTS; Nicotinate-nucleotide adenylyltransferase NadD (Staphylococcus aureus N315); 360,000 compounds, 0.78% hits; AID 602399, 2012; purified NadD enzyme, colorimetric absorbance read-out; inhibition, % at 20 µM; in the data active = inhibition above about 26%
rCAG binder: binders of r(CAG) RNA repeats, primary screen, biochemical, fluorescence | r(CAG) RNA repeat, TO-PRO-1 dye displacement fluorescence | 370,000 compounds, 1.3% hits | inhibition, % at 3 µM | AID 651821, 2012;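 active = inhibition above the plate cutoff, the mean of all test compounds on that plate plus 3 SD, cut at about 35% in these data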;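 note: 0% = DMSO alone and 100% = 100 µM mitoxantrone as full dye displacement; higher means more dye released from RNA so lower well fluorescence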
ABHD5-PLIN5 conf: ABHD5-PLIN5 interaction inhibitors, confirmation, biochemical, luminescence; shares compounds with ABHD5 PLIN5 PPI; inhibition, % at 4 µM; 2,200 compounds, 67% hits; AID 651612, 2012; in the data active = inhibition above about 23%;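 note: 0% = DMSO vehicle wells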
HNF4 counter: HNF4 dimerization inhibitors, counter-screen for ABHD5-PLIN5 interaction inhibitor project, biochemical, split-luciferase complementation, luminescence. shares compounds with ABHD5 PLIN5 PPI. 2,200 compounds, 77% hits. inhibition, % at 4 µM;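 active = mean inhibition across replicate wells exceeding the computed hit threshold, cut at about 13% in these data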;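 note: light from luciferase halves that rejoin when HNF4 fusion proteins dimerize; 0% = DMSO only wells and the 100% control is not given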
Target sequence (P41235 whole entry, looked up, the tested form may be a part): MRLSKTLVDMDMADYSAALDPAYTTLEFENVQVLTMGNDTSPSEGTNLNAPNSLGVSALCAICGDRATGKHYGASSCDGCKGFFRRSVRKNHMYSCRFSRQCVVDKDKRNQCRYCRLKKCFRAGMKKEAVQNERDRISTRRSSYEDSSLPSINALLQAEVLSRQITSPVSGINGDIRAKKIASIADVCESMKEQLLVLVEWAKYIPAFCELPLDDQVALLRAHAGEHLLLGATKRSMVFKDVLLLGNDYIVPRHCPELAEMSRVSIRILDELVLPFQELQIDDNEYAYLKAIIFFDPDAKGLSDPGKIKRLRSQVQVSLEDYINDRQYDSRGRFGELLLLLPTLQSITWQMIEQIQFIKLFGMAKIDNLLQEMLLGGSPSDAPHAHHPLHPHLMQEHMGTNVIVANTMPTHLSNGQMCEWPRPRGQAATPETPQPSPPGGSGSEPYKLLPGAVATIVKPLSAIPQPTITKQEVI
Starred values were filed as active, the others as inactive; . = no result given.

SMILES | ABHD5 PLIN5 PPI | HCV core dimer | NadD inh | rCAG binder | ABHD5-PLIN5 conf | HNF4 counter
Cc1cc(NC(=O)CCN2C(=O)/C(=C/c3ccccc3F)SC2=S)no1 | . | 3 | . | 3 | . | .
Cc1[nH]n(C(N)=S)c(=O)c1N=Nc1cccc(Cl)c1 | 7 | -6 | 1 | 7 | . | .
Nc1ccc(Nc2ccccc2)c(S(=O)(=O)O)c1 | 5 | -15 | 7 | 32 | . | .
Cc1ccc(-c2csc(NC(=O)c3ccc(-c4ccccc4)cc3)n2)o1 | 55* | 5 | 10 | . | 25* | 27*
CC(C)C[C@@H](CN1CCCC1CN1C(=S)NC[C@@H]1Cc1ccc(O)cc1)N1C[C@H](Cc2ccccc2)N(CC2CCCCCC2)C1=S (some centres undefined) | -7 | . | 23 | 7 | . | .
COC1=C[C@H](C(=O)NCc2ccccn2)[C@@]2(C)Cc3ccccc3[C@H]2CC1=O | . | . | . | 6 | . | .
CCOc1ccccc1C1N=C(c2ccc(OC)cc2)CC(c2ccccc2O)N1 (centres undefined) | 25* | -1 | 1 | 7 | 57* | 48*
CN1CCS/C1=C/C=C1/SC(=S)N(Cc2ccccc2)C1=O | 25* | -5 | -2 | -17 | 22* | 18*
COC(=O)c1ccc2nc(-c3ccco3)c(Cc3ccc(C)cc3)n2c1 | 39* | . | 11 | 18 | 19 | 42*
CCCn1nc2cc(C(=O)N(CC)c3ccc(OC)cc3)ccc2c1OCC | 71* | 2 | 2 | -8 | 3 | 0
C[C@@H]1CN(S(=O)(=O)C(C)(C)C)[C@@H](CCO)/C1=C\CCO | . | . | . | -1 | . | .
Cc1ccc(Cc2c(-c3ccco3)nc3c(C)cc(Br)cn23)cc1 | 64* | . | 15 | 30 | 48* | 66*
O=C(Nc1ccc[n+](CC(=O)c2cccc3ccccc23)c1)c1ccccc1 | 24* | 6 | 8 | 15 | 18 | 7
O=C1CCCC2=C1C(c1ccccc1)C1C(=O)c3ccccc3C1=N2 (centres undefined) | 9 | -65 | -1 | 3 | . | .
CC(C)NC(=O)/C(C#N)=C/c1cccc(NC(=O)c2ccccc2Cl)c1 | 28* | 2 | -7 | 0 | 65* | 57*
O=C(CC1CCCC1)N[C@H](C(=O)N1CCC[C@H]1C(=O)NCCc1ccccc1Cl)c1ccccc1 | . | . | . | 0 | . | .
CCC(=O)Nc1ccc2c(c1)OC[C@@H](C)N(Cc1cccc(F)c1)C[C@@H](C)[C@@H](OC)CN(C)C2=O | -9 | . | . | 4 | . | .
C=C(NC(=O)C(=C)NC(=O)c1csc(C2=NC3c4csc(n4)C4NC(=O)c5csc(n5)C(C(C)(O)C(C)O)NC(=O)C5CSC(=N5)/C(=C/C)NC(=O)C(C(C)O)NC(=O)c5csc(n5)C3(CC2)NC(=O)C(C)NC(=O)C(=C)NC(=O)C(=C)NC(=O)C(C(C)C)NC2C=Cc3c(C(C)O)cc(nc3C2O)C(=O)OC4C)n1)C(N)=O (centres undefined) | 28* | . | 4 | 34 | 66* | 10
CCCCCCCCN1[C@@H](CC(=O)OC)c2cc(F)ccc2S1(=O)=O | 12 | 1 | -1 | -9 | . | .
CCc1cc2c(=O)n(Cc3ccco3)c(SCc3c(C)noc3C)nc2s1 | 26* | 11 | 4 | 7 | 30* | 51*
CC(C)[C@H](NC(=O)c1ccc(Cl)c(Cl)c1)C(=O)N1CCC[C@H]1C(=O)NCc1ccccc1 | . | . | . | 1 | . | .
COc1ccc(/C=C/c2cc(-c3ccc(C)cc3)o[n+]2C)cc1 | 28* | 1 | 11 | 14 | 44* | 31*
Cc1cc(N2C(=O)C(O)=C(C(=O)c3ccco3)C2c2cccc(O)c2)no1 (centres undefined) | -1 | 1 | 4 | 5 | . | .
O=c1[nH]c(/C=C\c2cccc(O)c2)nc(O)c1[N+](=O)[O-] | 52* | 22 | -4 | 4 | 52* | 43*
CCCCNc1ccc2c(c1)OC[C@H](C)NS2(=O)=O | . | . | . | 3 | . | .
COc1ccc(-c2cc(C(=O)NN=Cc3ccc(O)c(OC)c3)[nH]n2)cc1 | . | . | . | 8 | . | .
CCNC(=S)Nc1cccc([N+](=O)[O-])c1 | . | -6 | . | . | . | .
